The text below walks through data of ChEMBL document CHEMBL5096209, “Structure-Activity Studies of 3,9-Diazaspiro[5.5]undecane-Based γ-Aminobutyric Acid Type A Receptor Antagonists with Immunomodulatory Effect” (J Med Chem, 2021).

The structures appear in SMILES notation.

The target in experiment [1] is T1, GABA A receptor alpha-3/beta-2/gamma-2 (Homo sapiens, UniProt P18507+P34903+P47870).
T1 sequence (P47870 whole entry): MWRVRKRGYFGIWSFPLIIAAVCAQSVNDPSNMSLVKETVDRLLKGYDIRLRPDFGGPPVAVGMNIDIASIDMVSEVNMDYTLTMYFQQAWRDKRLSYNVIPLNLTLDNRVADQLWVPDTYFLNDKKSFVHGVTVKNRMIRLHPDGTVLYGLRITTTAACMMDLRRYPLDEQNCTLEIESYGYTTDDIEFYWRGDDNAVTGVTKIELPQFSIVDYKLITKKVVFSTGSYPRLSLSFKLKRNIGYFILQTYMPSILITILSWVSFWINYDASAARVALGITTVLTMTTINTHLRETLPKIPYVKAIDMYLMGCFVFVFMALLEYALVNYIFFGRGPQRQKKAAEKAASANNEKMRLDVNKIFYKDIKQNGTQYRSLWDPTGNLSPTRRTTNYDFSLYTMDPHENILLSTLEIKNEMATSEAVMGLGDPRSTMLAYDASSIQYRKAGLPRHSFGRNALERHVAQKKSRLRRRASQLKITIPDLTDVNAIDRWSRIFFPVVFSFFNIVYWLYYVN
T1 sequence (P18507 whole entry): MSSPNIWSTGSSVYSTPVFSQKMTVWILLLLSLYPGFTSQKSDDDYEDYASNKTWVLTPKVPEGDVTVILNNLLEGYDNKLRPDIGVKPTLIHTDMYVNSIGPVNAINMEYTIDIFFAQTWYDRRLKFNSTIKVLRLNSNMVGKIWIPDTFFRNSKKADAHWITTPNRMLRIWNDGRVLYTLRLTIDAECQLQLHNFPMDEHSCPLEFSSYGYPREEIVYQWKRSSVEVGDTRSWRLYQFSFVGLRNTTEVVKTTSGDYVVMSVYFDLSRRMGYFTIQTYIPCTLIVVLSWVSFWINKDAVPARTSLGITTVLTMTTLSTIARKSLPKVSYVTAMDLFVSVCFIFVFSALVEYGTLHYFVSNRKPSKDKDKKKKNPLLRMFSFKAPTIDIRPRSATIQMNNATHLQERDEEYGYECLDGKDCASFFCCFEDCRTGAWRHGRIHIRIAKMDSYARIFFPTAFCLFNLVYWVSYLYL
T1 sequence (P34903 whole entry): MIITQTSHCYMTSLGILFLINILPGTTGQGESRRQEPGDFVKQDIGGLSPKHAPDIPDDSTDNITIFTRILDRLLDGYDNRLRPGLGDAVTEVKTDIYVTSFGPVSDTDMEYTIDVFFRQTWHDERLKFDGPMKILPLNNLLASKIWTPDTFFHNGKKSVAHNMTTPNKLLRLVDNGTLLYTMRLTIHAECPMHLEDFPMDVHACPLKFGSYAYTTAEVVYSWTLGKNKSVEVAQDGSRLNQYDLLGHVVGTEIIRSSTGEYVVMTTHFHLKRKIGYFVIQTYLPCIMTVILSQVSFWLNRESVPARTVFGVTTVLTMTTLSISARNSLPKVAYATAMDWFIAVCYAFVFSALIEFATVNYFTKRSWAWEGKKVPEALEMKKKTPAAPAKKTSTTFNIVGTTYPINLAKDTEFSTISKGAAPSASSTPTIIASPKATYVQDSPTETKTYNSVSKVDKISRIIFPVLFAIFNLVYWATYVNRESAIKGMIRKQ
In words: Antagonist activity at human alpha3beta2gamma2 GABAA receptor expressed in HEKcells by FMP assay. In kind it is cell-based, HEK. Put shortly:
(§1)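 Human αβγ2 receptors in HEK293 cells: α1β2γ2 stably expressed, other αβγ2 subtypes transiently transfected into HEK293 Flp-In background cells (α:β:γ 1:1:2). FLIPR membrane potential assay with ΔRFU baseline to peak/plateau and GABA EC80 as agonist. IC50 from a four-parameter fit, at least three independent experiments.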

Experiment [2] has as its target T2, GABA A receptor alpha-2/beta-2/gamma-2 (Homo sapiens, UniProt P18507+P47869+P47870).
T2 sequence (P47870 whole entry): T1 sequence (P47870 whole entry)
T2 sequence (P18507 whole entry): T1 sequence (P18507 whole entry)
T2 sequence (P47869 whole entry): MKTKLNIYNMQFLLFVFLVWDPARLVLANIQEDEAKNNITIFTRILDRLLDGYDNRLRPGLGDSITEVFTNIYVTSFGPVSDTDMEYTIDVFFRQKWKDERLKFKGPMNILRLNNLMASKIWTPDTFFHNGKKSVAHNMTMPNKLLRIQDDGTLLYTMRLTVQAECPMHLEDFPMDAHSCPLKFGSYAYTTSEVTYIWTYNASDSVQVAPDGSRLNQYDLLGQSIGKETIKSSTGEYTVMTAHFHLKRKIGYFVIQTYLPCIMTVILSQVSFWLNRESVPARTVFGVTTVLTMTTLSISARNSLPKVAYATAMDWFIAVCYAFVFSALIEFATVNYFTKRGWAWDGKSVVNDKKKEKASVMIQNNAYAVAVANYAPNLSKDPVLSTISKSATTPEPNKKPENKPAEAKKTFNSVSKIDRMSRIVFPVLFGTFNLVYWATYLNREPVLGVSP
Description: Antagonist activity at human alpha2beta2gamma2 GABAA receptor expressed in HEK293 cells by FMP assay. The format is cell-based. Summed up: as §1

Consider `O=C(Nc1cccc(C(=O)N2CCC3(CCNCC3)CC2)c1)c1cccs1`, for which the IC50 in experiment [1] is 0.079 µM; in experiment [1] (read-out: pIC50 (converted)) it was 0.0794 µM.
On to `CC(=O)Nc1cccc(C(=O)N2CCC3(CCNCC3)CC2)c1`, for which the IC50 in experiment [1] is 0.29 µM; in experiment [1] (read-out: pIC50 (converted)), 0.288 µM.
For `Cc1ccc(C(=O)N2CCC3(CCNCC3)CC2)cc1`, the IC50 in experiment [2] was 25.3 µM; in experiment [2] (read-out: pIC50 (converted)) it was 25.1 µM.
Turning to `Cc1cccc(C(=O)N2CCC3(CCNCC3)CC2)c1`, the IC50 is 7.56 µM in experiment [2] and 7.41 µM in experiment [2] (read-out: pIC50 (converted)).
